Laboratory results published in ChEMBL document CHEMBL1153726, “Synthesis and anticancer activity of sclerophytin-inspired hydroisobenzofurans” (Bioorg Med Chem Lett, 2009).

Assays:
Format in all cases: functional
OVCAR-4 = assay: Growth inhibition of human OVCAR4 cells at 1 nM after 96 hrs by MTT assay; design: scale not given: the % may be the effect or the level left
KM12 = assay: Growth inhibition of human KM12 cells at 10 uM after 96 hrs by MTT assay; design: scale not given: the % may be the effect or the level left
SNB-75 [1] = assay: Growth inhibition of human SNB75 cells at 10 nM after 96 hrs by MTT assay; design: scale not given: the % may be the effect or the level left
A549 [2] = assay: Growth inhibition of human A549 cells at 1 nM after 96 hrs by MTT assay; design: scale not given: the % may be the effect or the level left
HOP-92 = assay: Growth inhibition of human HOP92 cells at 10 uM after 96 hrs by MTT assay; design: scale not given: the % may be the effect or the level left
SR = assay: Growth inhibition of human SR cells at 1 uM after 96 hrs by MTT assay; design: scale not given: the % may be the effect or the level left
HCT-116 = assay: Growth inhibition of human HCT116 cells at 10 uM after 96 hrs by MTT assay; design: scale not given: the % may be the effect or the level left
SNB-19 [3] = assay: Growth inhibition of human SNB19 cells after 96 hrs by MTT assay; settings: SNB-19, 96 h
Outline: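 Tested in the NCI 60-cell-line panel in five-dose format; GI50 and LC50 values reported for each cell line.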

CAKI-1 = assay: Growth inhibition of human Caki1 cells at 100 nM after 96 hrs by MTT assay; design: scale not given: the % may be the effect or the level left
NCI-H226 = assay: Growth inhibition of human NCI-H226 cells at 1 nM after 96 hrs by MTT assay; design: scale not given: the % may be the effect or the level left
SNB-19 [4] = assay: Growth inhibition of human SNB19 cells at 100 nM after 96 hrs by MTT assay; design: scale not given: the % may be the effect or the level left
OVCAR-3 = assay: Growth inhibition of human OVCAR-3 cells at 10 uM after 96 hrs by MTT assay; design: scale not given: the % may be the effect or the level left
UO-31 = assay: Growth inhibition of human UO31 cells at 100 nM after 96 hrs by MTT assay; design: scale not given: the % may be the effect or the level left
SN12C [5] = assay: Growth inhibition of human SN12C cells at 10 uM after 96 hrs by MTT assay; design: scale not given: the % may be the effect or the level left
NCI/ADR-RES [6] = assay: Growth inhibition of human NCI/ADR-RES cells at 1 nM after 96 hrs by MTT assay; design: scale not given: the % may be the effect or the level left
[7] = Growth inhibition of human RPMI8266 cells at 10 uM after 96 hrs by MTT assay; design: scale not given: the % may be the effect or the level left
SF-295 = assay: Growth inhibition of human SF295 cells at 10 nM after 96 hrs by MTT assay; design: scale not given: the % may be the effect or the level left
SK-MEL-5 = assay: Growth inhibition of human SK-MEL-5 cells at 1 uM after 96 hrs by MTT assay; design: scale not given: the % may be the effect or the level left
A549 [8] = assay: Growth inhibition of human A549 cells at 100 nM after 96 hrs by MTT assay; design: scale not given: the % may be the effect or the level left
MDA-MB-468 [9] = assay: Growth inhibition of human MDA-MB-468 cells at 10 nM after 96 hrs by MTT assay; design: scale not given: the % may be the effect or the level left
UACC-62 = assay: Growth inhibition of human UACC62 cells at 10 uM after 96 hrs by MTT assay; design: scale not given: the % may be the effect or the level left
SNB-19 [10] = assay: Growth inhibition of human SNB19 cells at 10 nM after 96 hrs by MTT assay; design: scale not given: the % may be the effect or the level left
[11] = Growth inhibition of human RPMI8266 cells at 1 uM after 96 hrs by MTT assay; design: scale not given: the % may be the effect or the level left
HOP-62 = assay: Growth inhibition of human HOP62 cells after 96 hrs by MTT assay; settings: HOP-62, 96 h
Outline: (§1)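 Run in the NCI 60 human tumour cell line panel as a five-dose assay. GI50 and LC50 were reported for each cell line.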

A549 [12] = assay: Growth inhibition of human A549 cells at 10 uM after 96 hrs by MTT assay; design: scale not given: the % may be the effect or the level left
NCI/ADR-RES [13] = assay: Growth inhibition of human NCI/ADR-RES cells after 96 hrs by MTT assay; outline: as §1
HCT-15 = assay: Growth inhibition of human HCT15 cells at 1 uM after 96 hrs by MTT assay; design: scale not given: the % may be the effect or the level left
SN12C [14] = assay: Growth inhibition of human SN12C cells at 1 uM after 96 hrs by MTT assay; design: scale not given: the % may be the effect or the level left
SNB-75 [15] = assay: Growth inhibition of human SNB75 cells at 10 uM after 96 hrs by MTT assay; design: scale not given: the % may be the effect or the level left
NCI-H460 = assay: Growth inhibition of human NCI-H460 cells at 10 uM after 96 hrs by MTT assay; design: scale not given: the % may be the effect or the level left
EKVX [16] = assay: Growth inhibition of human EKVX cells at 100 nM after 96 hrs by MTT assay; design: scale not given: the % may be the effect or the level left
MDA-MB-435 = assay: Growth inhibition of human MDA-MB-435 cells after 96 hrs by MTT assay; settings: MDA-MB-435, 96 h; outline: as §1
786-0 [17] = assay: Growth inhibition of human 786-0 cells at 100 nM after 96 hrs by MTT assay; design: scale not given: the % may be the effect or the level left
SF-539 = assay: Growth inhibition of human SF539 cells at 10 uM after 96 hrs by MTT assay; design: scale not given: the % may be the effect or the level left
SF-268 = assay: Growth inhibition of human SF268 cells at 10 nM after 96 hrs by MTT assay; design: scale not given: the % may be the effect or the level left
EKVX [18] = assay: Growth inhibition of human EKVX cells at 1 nM after 96 hrs by MTT assay; design: scale not given: the % may be the effect or the level left
SN12C [19] = assay: Growth inhibition of human SN12C cells at 10 nM after 96 hrs by MTT assay; design: scale not given: the % may be the effect or the level left
A549 [20] = assay: Growth inhibition of human A549 cells at 10 nM after 96 hrs by MTT assay; design: scale not given: the % may be the effect or the level left
786-0 [21] = assay: Growth inhibition of human 786-0 cells at 1 uM after 96 hrs by MTT assay; design: scale not given: the % may be the effect or the level left
OVCAR-5 = assay: Growth inhibition of human OVCAR5 cells at 100 nM after 96 hrs by MTT assay; design: scale not given: the % may be the effect or the level left
SK-MEL-2 = assay: Growth inhibition of human SK-MEL-2 cells at 10 uM after 96 hrs by MTT assay; design: scale not given: the % may be the effect or the level left
SNB-19 [22] = assay: Growth inhibition of human SNB19 cells at 10 uM after 96 hrs by MTT assay; design: scale not given: the % may be the effect or the level left
DU-145 = assay: Growth inhibition of human DU145 cells at 10 nM after 96 hrs by MTT assay; design: scale not given: the % may be the effect or the level left
HCC 2998 = assay: Growth inhibition of human HCC2998 cells at 100 nM after 96 hrs by MTT assay; design: scale not given: the % may be the effect or the level left
CCRF-CEM = assay: Growth inhibition of human CCRF-CEM cells at 10 uM after 96 hrs by MTT assay; design: scale not given: the % may be the effect or the level left
MDA-MB-468 [23] = assay: Growth inhibition of human MDA-MB-468 cells at 100 nM after 96 hrs by MTT assay; design: scale not given: the % may be the effect or the level left
[24] = read-out: LC50 (the source's name)
[25] = read-out: Log10GI50 (converted)
[26] = read-out: Log10LC50 (converted)

C=C(C)[C@H]1CC=C(C)C2=CO[C@@H](c3ccccc3F)[C@@H]21
Activity (OVCAR-4): 91% | Activity (KM12): 85.93% | Activity (SNB-75 [1]): 81% | Activity (A549 [2]): 93% | Activity (HOP-92): 66.62% | Activity (SR): -36% | Activity (HCT-116): 71.81% | GI50 (SNB-19 [3]; read-out: GI50): 10.7 µM | CC50 (SNB-19 [3]; [24]): 47.4 µM | GI50 (SNB-19 [3]; [25]): 10.7 µM | CC50 (SNB-19 [3]; [26]): 47.9 µM | TGI (SNB-19 [3]; read-out: Log10TGI (converted)): 22.4 µM | TGI (SNB-19 [3]; read-out: TGI): 22.5 µM | Activity (CAKI-1): 87% | Activity (NCI-H226): 96% | Activity (SNB-19 [4]): 88% | Activity (OVCAR-3): 115.72% | Activity (UO-31): 81% | Activity (SN12C [5]): 100.7% | Activity (NCI/ADR-RES [6]): 105% | Activity [7]: 18.49% | Activity (SF-295): 92% | Activity (SK-MEL-5): 21% | Activity (A549 [8]): 95% | Activity (MDA-MB-468 [9]): 79% | Activity (UACC-62): 54.63% | Activity (SNB-19 [10]): 89% | Activity [11]: -52% | GI50 (HOP-62; read-out: GI50): 10.1 µM | CC50 (HOP-62; [24]): 46.8 µM | GI50 (HOP-62; [25]): 10.2 µM | CC50 (HOP-62; [26]): 46.8 µM | TGI (HOP-62; read-out: Log10TGI (converted)): 21.9 µM | TGI (HOP-62; read-out: TGI): 21.8 µM | Activity (A549 [12]): 71.63% | GI50 (NCI/ADR-RES [13]; read-out: GI50): 3.67 µM | CC50 (NCI/ADR-RES [13]; [24]): 56.1 µM | GI50 (NCI/ADR-RES [13]; [25]): 3.63 µM | CC50 (NCI/ADR-RES [13]; [26]): 56.2 µM | TGI (NCI/ADR-RES [13]; read-out: Log10TGI (converted)): 17.8 µM | TGI (NCI/ADR-RES [13]; read-out: TGI): 17.9 µM | Activity (HCT-15): 31% | Activity (SN12C [14]): 44% | Activity (SNB-75 [15]): 80.72% | Activity (NCI-H460): 92.68% | Activity (EKVX [16]): 80% | GI50 (MDA-MB-435; read-out: GI50): 2.65 µM | LC50 (MDA-MB-435; read-out: LC50): 66.3 µM | GI50 (MDA-MB-435; [25]): 2.63 µM | LC50 (MDA-MB-435; [26]): 66.1 µM | TGI (MDA-MB-435; read-out: Log10TGI (converted)): 11.5 µM | TGI (MDA-MB-435; read-out: TGI): 11.4 µM | Activity (786-0 [17]): 89% | Activity (SF-539): 92.75% | Activity (SF-268): 94% | Activity (EKVX [18]): 98% | Activity (SN12C [19]): 87% | Activity (A549 [20]): 89% | Activity (786-0 [21]): 48% | Activity (OVCAR-5): 100% | Activity (SK-MEL-2): 71.47% | Activity (SNB-19 [22]): 82.9% | Activity (DU-145): 84% | Activity (HCC 2998): 97% | Activity (CCRF-CEM): 68.96% | Activity (MDA-MB-468 [23]): 57%
